Consider 3 molecules from ChEMBL document CHEMBL4673180, “Synthesis of quinone imine and sulphur-containing compounds with antitumor and trypanocidal activities: redox and biological implications” (RSC Med Chem, 2020).

The source made the active and inactive calls. No cut-off for these calls is given here.

What is called IC50 is the concentration needed to halve the response being measured.

The test system of one series is HCT-116. The series is described as follows: Cytotoxicity against human HCT-116 cells assessed as reduction in cell viability after 72 hrs by MTT assay. The series is classed as functional, cell-based. To be noted: HCT-116, 72 h. The essentials:
(§1)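 Cells were grown in medium with 10% FBS, 2 mM L-glutamine, penicillin and streptomycin at 37 °C, 5% CO2. Seeding per well was 0.1 × 10^6 for leukaemia, PC3, L929 and NCI-H460, and 0.7 × 10^5 for HCT-116. Compounds in DMSO (0.1% final) were applied for 72 h. MTT (0.5 mg/mL) was added for 3 h, formazan dissolved in DMSO, and absorbance read at 550 nm. IC50 by nonlinear regression; three independent experiments in triplicate.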
For orientation: Tetrazolium dyes change colour on reduction, which living cells bring about.

The subject of another series is NCI-H460. The series is described as follows: Cytotoxicity against human NCI-H460 cells assessed as reduction in cell viability after 72 hrs by MTT assay. In kind it is functional, cell-based. To be noted: NCI-H460, 72 h. The essentials: (§2)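 Cells were grown in medium with 10% FBS, 2 mM L-glutamine, penicillin and streptomycin at 37 °C, 5% CO2. Compounds in DMSO (0.1% final) were applied for 72 h. MTT (0.5 mg/mL) was added for 3 h, formazan dissolved in DMSO, and absorbance read at 550 nm. IC50 by nonlinear regression; three independent experiments in triplicate.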

The next series has as its system PC-3. The series is described as follows: Cytotoxicity against human PC-3 cells assessed as reduction in cell viability after 72 hrs by MTT assay. In kind it is functional, cell-based. Conditions: PC-3, 72 h. The essentials:
as §1

The next series has as its system HL-60. In words: Cytotoxicity against human HL-60 cells assessed as reduction in cell viability after 72 hrs by MTT assay. The series is classed as functional, cell-based. Conditions: HL-60, 72 h. In outline: as §2
Series [1] concerns K562. In words: Cytotoxicity against human K562 cells assessed as reduction in cell viability after 72 hrs by MTT assay. To be noted: K562, 72 h. In kind it is functional, cell-based. In outline:
as §1

A short description of series [2]: Cytotoxicity against human Lucena1 cells assessed as reduction in cell viability after 72 hrs by MTT assay. The series is classed as functional, cell-based. Conditions: Lucena 1, 72 h. In outline:
as §1

In the next series the test system is L929. The series is described as follows: Cytotoxicity against mouse L929 cells assessed as reduction in cell viability after 72 hrs by MTT assay. The series is classed as cell-based. To be noted: L929, 72 h. The essentials:
as §1

Series [3] can be described thus: Selectivity index, ratio of IC50 for mouse L929 cells to IC50 for human HCT116 cells after 72 hrs by MTT assay. To be noted: L929 cells versus HCT116 cells, read-out: Ratio IC50. In kind it is toxicity. The essentials: (§3)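 Both cell types were kept in medium with 10% FBS, 2 mM L-glutamine and penicillin/streptomycin at 37 °C, 5% CO2. Seeding was 0.7 × 10^5 cells per well for HCT-116, 0.1 × 10^6 for the other lines. Cells got compound in DMSO (0.1% final) for 72 h, then 0.5 mg/mL MTT for 3 h, with formazan read at 550 nm. IC50 came from nonlinear regression over three independent experiments in triplicate. SI is the L929 IC50 divided by the cancer-line IC50.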

Series [4] is described as follows: Selectivity index, ratio of IC50 for mouse L929 cells to IC50 for human NCI-H460 cells after 72 hrs by MTT assay. The series is classed as toxicity. Conditions: L929 cells versus NCI-H460 cells, read-out: Ratio IC50. The essentials:
as §3

A short description of series [5]: Selectivity index, ratio of IC50 for mouse L929 cells to IC50 for human PC3 cells after 72 hrs by MTT assay. In kind it is toxicity. Conditions: L929 cells versus PC3 cells, read-out: Ratio IC50. In outline: as §3
Series [6] in a line: Selectivity index, ratio of IC50 for mouse L929 cells to IC50 for human HL-60cells after 72 hrs by MTT assay. Conditions: L929 cells versus HL-60 cells, read-out: Ratio IC50. In kind it is toxicity. The essentials: as §3
A short description of series [7]: Selectivity index, ratio of IC50 for mouse L929 cells to IC50 for human K-562 cells after 72 hrs by MTT assay. In kind it is toxicity. Conditions: L929 cells versus K-562 cells, read-out: Ratio IC50. The essentials:
as §3

A short description of series [8]: Selectivity index, ratio of IC50 for mouse L929 cells to IC50 for human Lucena1 cells after 72 hrs by MTT assay. The essentials:
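Selectivity index is the ratio of IC50 in murine L929 fibroblasts to IC50 in Lucena 1 cells, each measured by 72 h MTT assay (absorbance 550 nm). IC50 values came from nonlinear regression of three independent experiments in triplicate.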

Series [9] deals with K562. The series is described as follows: Induction of reactive oxygen species generation in human K562 cells at 40 uM measured after 3 hr by H2DCFDA probe-based flow cytometry. The series is classed as functional, cell-based. In outline: (§4)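 K-562 cells were pre-loaded with 10 μM CM-H2DCFDA for 1 h in the dark at 37 °C/5% CO2, washed with PBS, then incubated with compound in fresh medium for 1 or 3 h. Cells were resuspended in PBS with 1 μg/mL propidium iodide and analysed by flow cytometry on ice. DCF fluorescence (ex 490/em 525 nm) was read in PI-negative cells, 10 000 events per sample. Menadione 20 μM and H2O2 150 μM were positive controls. Mean ± SEM of three independent experiments.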
Background: In flow cytometry, cells or beads pass a laser one at a time.

Series [10] concerns Trypanosoma cruzi. In words: Antitrypanosomal activity against Trypanosoma cruzi Y strain bloodstream trypomastigotes assessed as lysis of parasite in presence of 5 % mouse blood incubated for 24 hrs by Neubauer chamber method. In kind it is functional, organism-based. The essentials: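 Y strain bloodstream trypomastigotes came from infected albino mice at peak parasitaemia, purified by differential centrifugation, in RPMI at 10^7 cells/mL with 10% mouse blood. They were mixed 1:1 with compound at twice the final concentration (5% blood final), 24 h at 4 °C, with DMSO ≤0.4% final. Neubauer chamber counting; IC50 is 50% lysis; at least three independent experiments.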

Series [11] in a line: Cytotoxicity against albino Swiss mouse peritoneal macrophages assessed as reduction in cell viability incubated for 24 hrs by Presto blue assay. The series is classed as tissue-based, Macrophage. Conditions: read-out: LC50. In outline:
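Primary peritoneal macrophages from Albino Swiss mice were seeded at 2.5 × 10^4 cells per well in RPMI-1640 (pH 7.2, 10% FBS, 2 mM glutamine) and grown 24 h at 37 °C. They were then treated 24 h at 37 °C with compound from DMSO stock (final DMSO ≤0.4%).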

Series [12] is described as follows: Selectivity index, ratio of LC50 for cytotoxicity against albino Swiss mouse peritoneal macrophages to IC50 for Antitrypanosomal activity against Trypanosoma cruzi Y strain bloodstream trypomastigotes assessed as lysis of parasite in presence of 5 % mouse blood. The series is classed as toxicity. The essentials:
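Y-strain bloodstream trypomastigotes came from infected albino mice at peak parasitaemia and were purified by differential centrifugation. They were resuspended at 10^7/mL in RPMI with 10% mouse blood and mixed 1:1 with compound at twice the final concentration (DMSO ≤0.4%). Incubation was 24 h at 4 °C (5% blood per footnote).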

The test system of series [13] is Trypanosoma cruzi. In words: Antitrypanosomal activity against Trypanosoma cruzi Y strain bloodstream trypomastigotes assessed as lysis of parasite in absence of mouse blood incubated for 24 hrs by Neubauer chamber method. In kind it is functional, organism-based. The essentials: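 T. cruzi Y strain bloodstream trypomastigotes came from infected albino mice at peak parasitaemia and were purified by differential centrifugation. They were exposed to compounds for 24 h at 37 °C without blood. Parasites were counted in a Neubauer chamber, and IC50 is the concentration lysing 50% of parasites. Values are mean ± SD of at least three independent experiments.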

Series [14] is described as follows: Selectivity index, ratio of LC50 for cytotoxicity against albino Swiss mouse peritoneal macrophages to IC50 for Antitrypanosomal activity against Trypanosoma cruzi Y strain bloodstream trypomastigotes assessed as lysis of parasite in absence of mouse blood. The series is classed as toxicity. In outline: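 Y-strain bloodstream trypomastigotes came from infected albino mice at peak parasitaemia and were purified by differential centrifugation into RPMI. They were exposed 24 h at 37 °C without blood to compound (DMSO ≤0.4%).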

The test system of series [15] is K562. In words: Induction of reactive oxygen species generation in human K562 cells at 40 uM measured after 1 hr by H2DCFDA probe-based flow cytometry. In kind it is functional, cell-based. In outline:
as §4

Consider `C#CCOC1=C/C(=N\c2ccc(Cl)cc2)c2ccccc2C1=O`, for which the half-inhibitory concentration (IC50) in the series with HCT-116 was 18.9 µM; in the series with NCI-H460 it was 16.2 µM; in the series with PC-3, 14.6 µM; with HL-60 it was 11 µM; in the series with K562 [1] it was 12.8 µM; in series [2] it was 16.4 µM. In addition, in the series on L929, the IC50 is greater than 20 µM. For the same molecule, the selectivity ratio at 72 h worked out at 1.6 in series [3]; 1.9 in series [4]; 2.1 in series [5]; 2.8 in series [6]; 2.4 in series [7]. Besides, in series [8], the “Ratio IC50” value came to 1.9. The outcome in the series on K562 [9] was Active.

With `Cc1ccc(S(=O)(=O)n2cc(COC3=C/C(=N\c4ccc(Br)cc4)c4ccccc4C3=O)nn2)cc1`, the IC50 with Trypanosoma cruzi [10] is greater than 500 µM; in the series on HCT-116 it was 9.25 µM; with NCI-H460, 9.41 µM; in the series on PC-3, 3.41 µM; in the series with HL-60, 4.22 µM; in the series with K562 [1], 5.4 µM. Moreover, the half-inhibitory concentration (IC50) is 3.32 µM in series [2] and greater than 17.8 µM in the series on L929. For the same molecule, the CC50 at 24 h in series [11] is greater than 100 µM. Moreover, the selectivity ratio at 72 h was 1.9 in series [3]; 1.9 in series [4]; 5.2 in [5]; 4.2 in series [6]; 3.3 in series [7]. For the same molecule, the “Ratio IC50” value in series [8] is on record as 5.3. Moreover, in the series with K562 [9], the outcome was Active.

`O=C1C=C(Sc2ccccc2)c2ccccc2C1=O`: the IC50 is 24.3 µM in the series with Trypanosoma cruzi [10]; 1.3 µM in the series with Trypanosoma cruzi [13]; 12.8 µM with HCT-116; greater than 20 µM with NCI-H460; greater than 20 µM in the series on PC-3; 6.08 µM in the series with HL-60. Further, the values for the half-maximal inhibitory concentration (IC50) (in the series with K562 [1]; in series [2]; in the series on L929) were 15.7 µM, 15.6 µM and greater than 20 µM, respectively. In addition, in [11], the CC50 at 24 h is 36.9 µM. Besides, the figures for the selectivity ratio in series [12] and in [14] were 1.52 and 28.4, respectively. The selectivity ratio at 72 h in [3] came out at 2.2; in series [4], 0.7; in series [5] it was 0.7; in [6] it was 4.6; in series [7] it was 1.8. For the same molecule, the “Ratio IC50” value in series [8] stood at 1.8. The outcome in the series with K562 [15] and with K562 [9] was Active.
